Data reported in ChEMBL document CHEMBL1144864, “Exploration of the bicyclo[3.3.1]nonane system as a template for the development of new ligands for the estrogen receptor” (Bioorg Med Chem Lett, 2003).

Tests used:
[1] = biological target: Estrogen receptor (Homo sapiens) (UniProt Q92731+P03372); experiment: Relative affinity for alpha and beta estrogen receptors; type: protein assay
[2] = biological target: T1, Estrogen receptor (Homo sapiens) (UniProt P03372); experiment: Affinity for estrogen receptor alpha (ER-alpha) relative to estradiol
T1 sequence (whole entry): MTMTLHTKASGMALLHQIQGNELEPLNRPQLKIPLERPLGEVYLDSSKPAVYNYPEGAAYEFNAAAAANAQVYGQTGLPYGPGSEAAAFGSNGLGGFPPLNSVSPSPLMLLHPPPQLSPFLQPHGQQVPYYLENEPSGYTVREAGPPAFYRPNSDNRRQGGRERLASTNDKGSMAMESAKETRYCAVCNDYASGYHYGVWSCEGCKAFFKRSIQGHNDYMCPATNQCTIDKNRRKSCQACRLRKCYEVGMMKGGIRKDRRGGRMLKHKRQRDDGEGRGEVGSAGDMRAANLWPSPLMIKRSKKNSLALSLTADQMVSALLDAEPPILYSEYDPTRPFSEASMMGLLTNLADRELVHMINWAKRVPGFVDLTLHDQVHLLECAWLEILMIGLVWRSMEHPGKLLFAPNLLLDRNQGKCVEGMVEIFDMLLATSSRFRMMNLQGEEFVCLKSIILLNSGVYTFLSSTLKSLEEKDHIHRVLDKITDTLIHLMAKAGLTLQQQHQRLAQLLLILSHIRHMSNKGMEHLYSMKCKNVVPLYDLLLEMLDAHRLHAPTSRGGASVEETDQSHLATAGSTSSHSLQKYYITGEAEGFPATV
Procedure, shortened: (§1)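 Competitive radiometric binding assay against ER alpha or ER beta. Values are reported as relative binding affinity (RBA), expressed as a percentage of the affinity of estradiol.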

[3] = biological target: Estrogen receptor beta (Homo sapiens) (UniProt Q92731); experiment: Affinity for estrogen receptor beta (ER-beta) relative to estradiol; procedure, shortened: as §1
Estrogen receptor beta (Homo sapiens), sequence (Q92731 whole entry): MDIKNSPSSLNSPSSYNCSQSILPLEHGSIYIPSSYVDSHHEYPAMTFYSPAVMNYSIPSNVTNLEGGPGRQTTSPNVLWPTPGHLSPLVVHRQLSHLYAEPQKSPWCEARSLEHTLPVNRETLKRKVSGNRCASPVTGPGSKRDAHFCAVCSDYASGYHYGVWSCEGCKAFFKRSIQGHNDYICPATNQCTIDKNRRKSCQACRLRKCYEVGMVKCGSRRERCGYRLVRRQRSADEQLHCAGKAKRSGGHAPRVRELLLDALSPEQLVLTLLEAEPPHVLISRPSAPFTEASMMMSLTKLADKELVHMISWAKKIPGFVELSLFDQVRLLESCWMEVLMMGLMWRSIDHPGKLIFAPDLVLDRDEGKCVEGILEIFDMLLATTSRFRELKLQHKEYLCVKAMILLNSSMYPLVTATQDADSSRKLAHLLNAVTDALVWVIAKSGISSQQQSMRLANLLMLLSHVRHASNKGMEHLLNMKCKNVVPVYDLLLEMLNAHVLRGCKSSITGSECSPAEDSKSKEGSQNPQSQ

[4] = biological target: Estrogen receptor beta (Homo sapiens) (UniProt Q92731); experiment: Binding affinity for Estrogen receptor beta relative to estradiol; procedure, shortened: as §1
[5] = biological target: T1, Estrogen receptor (Homo sapiens); experiment: Binding affinity for Estrogen receptor alpha relative to estradiol; procedure, shortened: as §1

Estrogen receptor (Homo sapiens) (UniProt Q92731+P03372), sequence (Q92731 whole entry, looked up, one chain of several): as the sequence (Q92731 whole entry) above

Ratio [1]	relative binding affinity (RBA) [2]	relative binding affinity (RBA) [3]	relative binding affinity (RBA) [4]	relative binding affinity (RBA) [5]	Structure (SMILES)
2	0.033	0.072	–	–	Oc1ccc2c(c1)C1Cc3ccc(O)cc3C(C2)C1
0.8	0.31	0.25	–	–	Oc1ccc(C2(c3ccc(O)cc3)C3CCCC2CCC3)cc1
3.6	0.007	0.025	–	–	C[C@@H]1c2ccc(O)cc2C2CC1c1cc(O)ccc1[C@H]2C
6.6	0.44	2.9	–	–	Oc1ccc(C2CCC3CC2CCC3c2ccc(O)cc2)cc1 (stereo not drawn)
3.5	0.006	0.021	–	–	O=C1c2cc(O)ccc2C2CC1c1ccc(O)cc1C2=O
2.7	0.004	0.011	–	–	C[C@@H]1c2cc(O)ccc2C2CC1c1ccc(O)cc1[C@H]2C
3.5	0.22	0.77	–	–	Oc1ccc2c(c1)CC1CC2Cc2cc(O)ccc21
0.59	513	301	–	–	Oc1ccc(C(=C2C3CCCC2CCC3)c2ccc(O)cc2)cc1
28	0.32	8.9	–	–	CC1(c2ccc(O)cc2)C2CCCC1CCC2 (stereo not drawn)
–	< 0.005	< 0.005	–	–	Oc1ccc2c(c1)CN1CN2Cc2cc(O)ccc21
–	–	–	334	68	CC(=O)Oc1ccc(C(=C2CCCCC2)c2ccc(OC(C)=O)cc2)cc1
4.6	0.39	1.81	–	–	Oc1ccc(C2=CCC3CCCC2C3)cc1 (stereo not drawn)
2.7	1.71	4.58	–	–	CC(=C1C2CCCC1CCC2)c1ccc(O)cc1
10	0.13	1.33	–	–	Oc1ccc(C2C3CCCC2CCC3)cc1 (stereo not drawn)
4.4	0.005	0.022	–	–	O=C1c2ccc(O)cc2C2CC1c1cc(O)ccc1C2=O
